Shown are actives, neighbours in structure and some others; about 2.4% of the full set was active somewhere.
p-CIP stab down: p/CIP protein destabilization; AID 1984; F442A p/CIP-EGFP cells, EGFP fluorescence, 16 h; 290,000 compounds, 0.01% hits; decrease of EGFP signal, % at 10 µM; Q05BA5;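 active means EGFP signal decrease of at least 30% at 10 µM or well 3 SD below plate mean, unless failing retest; inactive means the rest, including hits failing retest or dose response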
JMJD2C inh: inhibitors of human GASC-1 (JMJD2C) demethylase | Q9H3R0 | GST-JMJD2C(1-420) H3K9me3 demethylation, DELFIA europium | inhibition, % at 2.35 µM | 330,000 compounds, 0.069% hits | AID 2099;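 active means more than half of a compound's replicate wells show inhibition beyond 50%, single wells judged on their own value; inconclusive means some, but no more than half, of replicates pass 50% inhibition; inactive means no replicate passes 50% inhibition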;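 further: signal counts dimethyl H3K9 product captured on neutravidin plate; 0% = median of DMSO wells and 100% = 0.3 times that DMSO median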
PP5 primary: blocks human protein phosphatase 5 activity. inhibition, % at 6.7 µM. AID 1987. purified PP5c, OMFP substrate fluorescence. 320,000 compounds, 0.18% hits;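 active means inhibition above the campaign's mean inhibition across all tested compounds plus 3 SD, cut at about 9.5% in these data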;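 further: 0% = DMSO only and 100% = 100 µM cantharidin control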
T cruzi inh: blocks replication of Trypanosoma cruzi; 300,000 compounds, 1.4% hits; inhibition, % (no concentration beside the values); AID 1885; T. cruzi beta-gal in NIH3T3, luminescence, 90 h;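 active means mean inhibition across valid replicates above about 55%, limit read from the data; inconclusive means mean below that limit but half or more replicates reach it; inactive means mean below it, under half of replicates reach it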;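 further: signal also drops with host cell toxicity which is not excluded here; 0% = plate median of DMSO wells and 100% = zero luminescence signal; higher percent means less beta-gal luminescence so fewer parasites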
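Read-out: Parasite load inhibition, % | Test system: Mouse NIH/3T3 fibroblasts infected with β-gal-expressing T. cruzi Tulahuen C4 | Amount: 5,000 cells/well | Medium: DMEM, 2% fetal bovine serum | Signal: GalScreen β-gal luminescence, detergent lysis, 60 min | Timing: 3 h attach, ≥90 h co-culture | Also added: Tulahuen C4 trypomastigotes, 5000/well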
Fh CTSL1 inh: blocks F. hepatica cathepsin L1 in PFM18AAP counter-screen. recombinant F. hepatica cathepsin L1, Z-Leu-Arg-MCA fluorescence. inhibition, % at 5.96 µM. 300,000 compounds, 0.49% hits. AID 1906;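 active means inhibition above the mean of all tested compounds plus 3 SD, set per screening campaign, cut at about 17% in these data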;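 further: 0% = plate median of test compound wells and 100% = 1 µM Z-Phe-Ala-diazomethylketone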
H9c2 protect: myocardial damage modulation in H9c2 cells. H9c2 cardiomyocytes, H2O2 injury protection, ATPLite, 2 h. protection from H2O2 cell death, % at 20 µM. 360,000 compounds, 0.63% hits. AID 588492;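 active means compounds giving at least 50% protection of heart cells from peroxide-induced death in the single-dose screen, raw or plate-pattern-corrected value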;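 further: 0% = DMSO wells with peroxide and 100% = DMSO wells without peroxide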
Starred values were filed as active, the others as inactive; i = inactive; ? = inconclusive; · = no result given.

SMILES	p-CIP stab down	JMJD2C inh	PP5 primary	T cruzi inh	Fh CTSL1 inh	H9c2 protect
O=C(CN(CC1CCCO1)C(=O)CNS(=O)(=O)c1ccccc1)NCCc1ccccc1 (configuration not stated)	-2	-9	4	7	2	9
COc1ccc(CCN(CC(=O)NCc2ccc(F)cc2)C(=O)c2snc(C(N)=O)c2N)cc1OC	-18	24	2	15	0	14
CCC(NC(=O)Nc1nnc(C(F)(F)F)s1)(C(F)(F)F)C(F)(F)F	30*	7	4	62*	-1	-31
O=C(O)/C=C1\NC(=O)c2ccccc21	-3	5	-1	-6	0	-2
CCOc1ccccc1N(C(=O)c1snc(C(N)=O)c1N)C(C(=O)NCc1ccccc1)c1ccc(O)cc1 (configuration not stated)	3	-12	·	-4	·	2
O=c1ccc(-c2ccc(S(=O)(=O)Nc3cccc([N+](=O)[O-])c3)s2)n[nH]1	-6	-16	3	0	21*	0
COc1cccc(/C=N/NC(=O)Cn2nc(C)c([N+](=O)[O-])c2C)c1O	2	0	1	-8	-2	54*
NS(=O)(=O)c1ccc(CCNC(=O)c2ccc(C#CC3(O)CCCCC3)cc2)cc1	-2	3	1	-14	2	71*
COc1cc(/C=N/NC(N)=S)ccc1OCc1ccc(C)cc1	4	-7	0	58*	15	-6
Cc1ccc(C(C(=O)NC2CCCCC2)N(C(=O)Cc2c[nH]c3ccccc23)c2ccccc2)o1 (configuration not stated)	16	4	3	56*	-1	6
Cc1cn([C@H]2C[C@H](O)[C@@H](CNCc3ccc(Oc4cc(-n5cccn5)ncn4)cc3)O2)c(=O)[nH]c1=O	·	·	·	·	·	6
Cc1cccc(/C=C(\c2nc3ccccc3[nH]2)S(=O)(=O)c2ccccc2)c1	-34	-7	·	47	·	-28
O=C(COC(=O)c1ccc(F)cc1F)Nc1cccnc1Cl	·	1	-1	·	·	-2
CCCCCC(=O)Nc1cc(S(=O)(=O)N2CCOCC2)ccc1N1CCN(C)CC1	0	6	-3	64*	0	-3
CC1CCCCN1S(=O)(=O)c1ccc(S(=O)(=O)N(Cc2ccccc2)Cc2ccco2)cc1 (configuration not stated)	8	10	0	71*	0	4
CCOC(=O)c1c(NC(=O)CSc2nnc3c(n2)[nH]c2ccccc23)sc2c1CCN(C)C2	·	-2	0	77*	0	3
O=C(NCCCN1CCN(CCCNC(=O)c2cccc([N+](=O)[O-])c2)CC1)c1cccc([N+](=O)[O-])c1	-3	7	-3	56*	-1	2
CCOc1ccccc1NC(=O)c1cc(-c2ccncc2)nc2c(Cl)cccc12	-2	-5	·	57*	·	23
COC(=O)C1=CN(Cc2ccc(F)cc2)C=C(C(=O)OC)C1c1cc(OC)c(OC)c(OC)c1	-4	-1	4	16	1	6
c1ccc(COc2cccc(CNCc3cccnc3)c2)cc1	-9	-5	-1	62*	-1	0
Cc1oc(-c2cccs2)nc1CNC[C@H]1O[C@@H](n2cnc(C(N)=O)n2)[C@H](O)[C@@H]1O	·	·	·	·	·	10
COc1ccc(C(=O)/C=C/c2ccccc2)c(O)c1	-6	3	5	-17	22*	-10
COc1cccc(-c2cnc3c(NC(C)=O)cc(-c4cccc(NS(C)(=O)=O)c4)cn23)c1	·	·	·	·	·	63*
COc1ccc(-n2nnnc2CNC(=O)c2ccc3c(c2)OCO3)cc1	·	-32	2	-1	3	4
CC(=O)Nc1cc(-c2ccc(C(=O)NC3CC3)cc2)cn2c(-c3cccc(C(C)=O)c3)cnc12	·	·	·	·	·	50*
SMILES	p-CIP stab down	JMJD2C inh	PP5 primary	T cruzi inh	Fh CTSL1 inh	H9c2 protect
CC(=O)CCc1ccc(Oc2nc(-c3cccnc3)nc3ccccc23)cc1	-3	-4	1	12	5	55*
Cc1ccc(-n2nc3c(N4CCC(C(=O)NCc5ccccc5C)CC4)nnc(C)c3c2C)cc1	-11	0	4	36	3	-18
COC(=O)c1cc(COC(=O)CNC(=O)c2ccc(Br)cc2)oc1C	·	6	·	·	·	0
Cc1cc(C)cc(N=c2c([N+](=O)[O-])nn(-c3ccc(Cl)cc3)n2O)c1	3	-6	1	59*	11	-12
CC1CCCC(NC(=O)CN2CCN(S(=O)(=O)c3cccs3)CC2)C1C (configuration not stated)	·	-2	0	·	·	0
Cc1ccc2c(c1C)OC(=O)CC2c1ccccc1 (configuration not stated)	-3	2	1	-3	-1	1
CCC(CC)C(=O)Nc1cc(C)c2c(=O)oc3ccccc3c2n1	-13	-13	-4	39	12	71*
CCOc1ccc(CN2CCC(C(=O)N3CCN(c4ccccc4F)CC3)CC2)cc1OC	0	2	-1	69*	0	-3
COc1ccccc1-c1nnc(NC(=O)c2ccc(S(=O)(=O)N(C)C)cc2)o1	-13	·	0	-11	5	23
OCCOCCn1c(C(CO)Nc2nc(-c3ccccc3Br)cs2)nc2ccccc21 (configuration not stated)	·	2	2	-7	21*	-3
COc1ccc(/C=N/NC(=O)CNC(=O)/C=C/c2ccccc2OC)cc1	0	-17	2	9	4	3
CCc1nc2c(OCc3ccc(C#N)cc3)cccn2c1N(C)C(=O)C(C)C	·	·	·	·	·	8
COc1ccc(OC)c(Nc2c3c(nc4ccccc24)CCC3)c1	-3	3	3	59*	7	-8
O=C(NC(=S)Nc1cccc(Cl)c1Cl)C1CC1	-6	7	5	-17	0	-6
CCC(C)(C)n1nnnc1C(c1cccnc1)N1CCCC(C)C1 (configuration not stated)	-17	0	0	53	-5	2
Cc1nn(C)c(C(=O)Nc2ccn(Cc3c(F)c(F)cc(F)c3F)n2)c1[N+](=O)[O-]	9	-2	2	-1	2	-3
Cc1cccc2c1-c1sc(C(=O)Nc3nccs3)cc1CO2	-20	-2	1	-9	4	14
COCCCNC(=O)c1cc(-c2cccnc2)nc2ccc(S(=O)(=O)N3CCCCCC3)cc12	-1	0	-1	-8	-2	7
Cc1cc(C)c(Cc2c(C)nc3c(C(=O)NCc4ccco4)cnn3c2C)c(C)c1	0	8	4	59*	1	-22
COc1cc(-n2c(=O)c3ccccc3n(Cc3cc(=O)n4ccccc4n3)c2=O)cc(OC)c1OC	-9	-1	-1	-3	1	57*
COC(=O)C1=CN(Cc2ccc(OC)c(OC)c2)C=C(C(=O)OC)C1c1cccc(F)c1	4	-2	-2	63*	9	8
O=C(Cc1cccc(NC(=O)C2CCCN(C(=O)C3CCCC3)C2)c1)Nc1cccc(C(=O)N2CCCCC2)c1 (configuration not stated)	·	·	·	·	·	-2

Bioassay records (PubChem)
